# ChEMBL document CHEMBL1121637, “Tumor inhibitory triazenes. 2. Variation of antitumor activity within an homologous series” (J Med Chem, 1980)
# How the values were obtained:
# Mus musculus [1] = assay: Percent increase in life span of TLX/5 lymphoma bearing mice at dose of 50 mg/kg; assay type: functional
# Outline: (§1)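 Female CBA/LAC mice with subcutaneously transplanted TLX/5 lymphoma. Drug given i.p. in saline (about pH 7.5) once daily for 5 consecutive days, starting 3 days after transplant. Doses ran 12.5–400 mg/kg, with lower doses made by serial dilution. Five mice per dose; survival time compared with 10 untreated controls. ILS ≥20% counted significant. Minimum dose for 50% ILS expressed in mol/kg.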
# Mus musculus [2] = assay: Percent increase in life span of TLX/5 lymphoma bearing mice at dose of 12.5 mg/kg; assay type: functional; outline: as §1
# Mus musculus [3] = species on record: Mus musculus; assay: Minimum dose that causes 50% increase in life span in TLX/5 lymphoma bearing animal; assay type: functional; outline: as §1
# [4] = Solubility in sorensen's phosphate buffer at pH 7.4 and 25 degrees Centigrade.
# Mus musculus [5] = assay: Percent increase in life span of TLX/5 lymphoma bearing mice at dose of 100 mg/kg; assay type: functional; outline: as §1
# Mus musculus [6] = assay: Percent increase in life span of TLX/5 lymphoma bearing mice at dose of 25 mg/kg; assay type: functional
# Mus musculus [7] = assay: Percent increase in life span of TLX/5 lymphoma bearing mice at dose of 400 mg/kg; assay type: functional; outline: as §1
# [8] = Partition coefficient was determined in octanol-saturated sorenson's pH 7.4 phosphate buffer and buffer-saturated octanol.; assay type: physicochemical; settings: octanol/Sorensen's phosphate buffer
# Outline: (§2)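 Compound shaken 1 h at room temperature in 0.1 M Sorenson's phosphate buffer pre-saturated with octanol, filtered. A known volume was then shaken 1 h with a known volume of buffer-saturated octanol. Aqueous phase and initial filtrate diluted in ethanol, filtered, absorbance read at λmax. P = (aqueous vol × absorbance drop)/(final aqueous absorbance × octanol vol). Mean of at least two determinations.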
# Mus musculus [9] = assay: Percent increase in life span of TLX/5 lymphoma bearing mice at dose of 200 mg/kg; assay type: functional; outline: as §1
# Mus musculus [10] = assay: Percent increase in life span of TLX/5 lymphoma bearing mice at dose of 25 mg/kg when 10 % acetone/Oil is given as vehicle; assay type: functional
# Mus musculus [11] = assay: Percent increase in life span of TLX/5 lymphoma bearing mice at dose of 400 mg/kg when 10 % acetone/Oil is given as vehicle; assay type: functional
# Mus musculus [12] = assay: Percent increase in life span of TLX/5 lymphoma bearing mice at dose of 200 mg/kg when 10 % acetone/Oil is given as vehicle; assay type: functional
# Mus musculus [13] = assay: Percent increase in life span of TLX/5 lymphoma bearing mice at dose of 12.5 mg/kg when 10 % acetone/Oil is given as vehicle; assay type: functional
# Mus musculus [14] = assay: Percent increase in life span of TLX/5 lymphoma bearing mice at dose of 100 mg/kg when 10 % acetone/Oil is given as vehicle; assay type: functional
# Mus musculus [15] = assay: Percent increase in life span of TLX/5 lymphoma bearing mice at dose of 50 mg/kg when 10 % acetone/Oil is given as vehicle; assay type: functional
# [16] = Partition coefficient between octanol-saturated sorenson's pH 7.4 phosphate buffer and buffer-saturated octanol.; assay type: physicochemical; settings: octanol/Sorensen's phosphate buffer; outline: as §2
# Mus musculus [17] = species on record: Mus musculus; assay: Minimum dose that causes 50% increase in life span in TLX/5 lymphoma bearing mice; assay type: functional; outline: as §1
# Mus musculus [18] = assay: Percent increase in life span of TLX/5 lymphoma bearing mice at dose of 100 mg/kg 200 mg/kg; assay type: functional; outline: as §1
Compound,ILS at 50 mg/kg (Mus musculus [1]) [%],ILS at 12.5 mg/kg (Mus musculus [2]) [%],Dose (Mus musculus [3]) [mol/kg],Solubility [4] [M l-1],ILS at 100 mg/kg (Mus musculus [5]) [%],ILS at 25 mg/kg (Mus musculus [6]) [%],ILS at 400 mg/kg (Mus musculus [7]) [%],logD [8],ILS at 200 mg/kg (Mus musculus [9]) [%],ILS at 25 mg/kg (Mus musculus [10]) [%],ILS at 400 mg/kg (Mus musculus [11]) [%],ILS at 200 mg/kg (Mus musculus [12]) [%],ILS at 12.5 mg/kg (Mus musculus [13]) [%],ILS at 100 mg/kg (Mus musculus [14]) [%],ILS at 50 mg/kg (Mus musculus [15]) [%],logD [16],Dose (Mus musculus [17]) [mol/kg],ILS at 200 mg/kg (Mus musculus [18]) [%]
CCC(C)CN(C)/N=N/c1ccc(C(=O)O)cc1 (centres undefined),52,7,0.0002,0.0162,62,11,57,1.33,60,–,–,–,–,–,–,–,–,–
CCCCCCCCCCCCN(C)/N=N/c1ccc(C(=O)O)cc1,–,–,–,4.13e-6,–,–,–,–,–,–,–,–,–,–,–,–,–,–
CN(Cc1ccccc1)/N=N/c1ccc(C(=O)O)cc1,7,6,–,–,49,6,-61,–,-59,–,–,–,–,–,–,–,–,–
CCCCN(C)/N=N/c1ccc(C(=O)O)cc1,86,69,5.3e-05,0.0155,47,82,-31,0.97,20,–,–,–,–,–,–,–,–,–
CN(C)/N=N/c1ccc(C(=O)O)cc1,83,40,6.2e-05,–,34,72,-34,-0.44,0,51,-36,-4,19,49,70,–,–,–
C#CCN(C)/N=N/c1ccc(C(=O)O)cc1,76,0,0.00015,–,70,36,-18,0,40,–,–,–,–,–,–,–,–,–
C=CCN(C)/N=N/c1ccc(C(=O)O)cc1,96,1,0.00017,–,76,11,-25,0.32,56,–,–,–,–,–,–,–,–,–
CCCCCCN(C)/N=N/c1ccc(C(=O)O)cc1,18,0,3e-05,0.00298,73,0,-53,1.95,-8,–,–,–,–,–,–,–,–,–
CCCCCCCCN(C)/N=N/c1ccc(C(=O)O)cc1,–,–,–,0.000171,–,–,–,2.77,–,–,–,–,–,–,–,–,–,–
CCCCCCCN(C)/N=N/c1ccc(C(=O)O)cc1,5,3,–,0.00041,9,1,-48,2.58,-19,–,–,–,–,–,–,–,–,–
CCN(C)/N=N/c1ccc(C(=O)O)cc1,79,44,–,–,67,79,-21,–,–,–,–,–,–,–,–,0.04,7e-05,27
CCCCCN(C)/N=N/c1ccc(C(=O)O)cc1,75,10,7.1e-05,0.00428,61,108,-61,1.49,-61,–,–,–,–,–,–,–,–,–
CCCN(C)/N=N/c1ccc(C(=O)O)cc1,69,13,9.4e-05,0.0368,69,69,-3,0.46,57,–,–,–,–,–,–,–,–,–
CC(C)N(C)/N=N/c1ccc(C(=O)O)cc1,64,37,7e-05,–,60,90,35,0.34,45,–,–,–,–,–,–,–,–,–
CN(C)/N=N/c1[nH]cnc1C(N)=O [DACARBAZINE],59,55,–,–,55,55,-11,–,61,–,–,–,–,–,–,–,–,–
